Measured values reported in ChEMBL document CHEMBL3351885, “Putative kappa opioid heteromers as targets for developing analgesics free of adverse effects” (J Med Chem, 2014).
Activity calls are given as the source filed them.

Assays:
Mus musculus [1] = experiment: Antinociceptive effect in intrathecally dosed ICR-CD1 mouse assessed as drug tolerance development measured after 25 hrs by tail flick test; assay type: functional, organism-based
How it was run: (§1)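 Acute tolerance: the highest (ED80−90) dose of the day-1 dose-response curve was given again 24 h later to the same mice in the tail-flick test. No significant difference between days was scored as no tolerance.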

Mus musculus [2] = experiment: Antinociceptive effect in intrathecally dosed ICR-CD1 mouse assessed as peak time for antinociceptive effect by tail flick test; assay type: functional
How it was run: (§2)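 Peak time in the mouse tail-flick test was set by measuring antinociception at 5, 10, 20, 30 and 60 min after dosing; latency cutoff 10 s; response expressed as %MPE.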

Mus musculus [3] = experiment: Antinociceptive effect in intrathecally dosed ICR-CD1 mouse by tail flick test; assay type: functional
How it was run: (§3)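 Male ICR-CD1 mice, 17−25 g. Tail-flick latency was taken before dosing and at the compound's peak time, with a 10 s cutoff. Response was expressed as %MPE = (test − control)/(10 − control) × 100. Three groups of 8−10 mice per dose-response curve, each mouse used once. ED50 with 95% CI came from nonlinear regression.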

[4] = target: T1, Opioid receptors; delta & kappa (Homo sapiens) (UniProt P41145+P41143); experiment: Agonist activity at human delta-kappa opioid receptor expressed in HEK293 cells assessed as induction of intracellular calcium release by FLIPR assay; assay type: functional, cell-based
T1 sequence (P41143 whole entry, looked up): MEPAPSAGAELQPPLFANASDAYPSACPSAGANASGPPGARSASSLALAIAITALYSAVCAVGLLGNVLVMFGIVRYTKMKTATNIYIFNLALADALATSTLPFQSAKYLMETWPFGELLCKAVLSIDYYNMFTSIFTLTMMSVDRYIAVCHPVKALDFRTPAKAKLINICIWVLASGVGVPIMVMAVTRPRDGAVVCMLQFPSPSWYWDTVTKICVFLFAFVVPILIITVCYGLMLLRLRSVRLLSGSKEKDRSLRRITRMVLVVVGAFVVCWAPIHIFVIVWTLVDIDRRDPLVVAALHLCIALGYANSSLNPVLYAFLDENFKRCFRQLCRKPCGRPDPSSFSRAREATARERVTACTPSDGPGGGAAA
T1 sequence (P41145 whole entry, looked up): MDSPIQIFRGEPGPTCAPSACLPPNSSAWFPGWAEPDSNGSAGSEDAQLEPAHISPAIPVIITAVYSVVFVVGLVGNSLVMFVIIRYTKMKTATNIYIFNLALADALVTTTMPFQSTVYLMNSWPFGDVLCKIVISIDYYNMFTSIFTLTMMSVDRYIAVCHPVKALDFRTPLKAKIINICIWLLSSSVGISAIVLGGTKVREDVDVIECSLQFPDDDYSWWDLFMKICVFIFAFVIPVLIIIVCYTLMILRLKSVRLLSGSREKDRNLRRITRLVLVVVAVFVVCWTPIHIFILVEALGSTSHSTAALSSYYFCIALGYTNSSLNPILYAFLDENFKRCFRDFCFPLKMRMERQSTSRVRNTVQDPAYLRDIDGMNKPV
How it was run: (§4)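 HEK293 cells stably carrying chimeric Δ6-Gαqi-myr, transiently transfected with one or two opioid receptor cDNAs (200 ng/20000 cells, Lipofectamine 2000). Cells were reseeded at 24 h and assayed 48 h post-transfection with a FLIPR Ca2+ kit. Fluorescence was read for 90 s after ligand addition to build concentration-response curves; mean ± SEM, n = 3−5.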

Mus musculus [5] = experiment: Antinociceptive effect in intracerebroventricularly dosed ICR-CD1 mouse by tail flick test; assay type: functional; how it was run: as §3
[6] = target: T2, Opioid receptors; mu & kappa (Homo sapiens) (UniProt P41145+P35372); experiment: Agonist activity at human mu-kappa opioid receptor expressed in HEK293 cells assessed as induction of intracellular calcium release by FLIPR assay; assay type: functional, cell-based; how it was run: as §4
T2 sequence (P35372 whole entry, looked up): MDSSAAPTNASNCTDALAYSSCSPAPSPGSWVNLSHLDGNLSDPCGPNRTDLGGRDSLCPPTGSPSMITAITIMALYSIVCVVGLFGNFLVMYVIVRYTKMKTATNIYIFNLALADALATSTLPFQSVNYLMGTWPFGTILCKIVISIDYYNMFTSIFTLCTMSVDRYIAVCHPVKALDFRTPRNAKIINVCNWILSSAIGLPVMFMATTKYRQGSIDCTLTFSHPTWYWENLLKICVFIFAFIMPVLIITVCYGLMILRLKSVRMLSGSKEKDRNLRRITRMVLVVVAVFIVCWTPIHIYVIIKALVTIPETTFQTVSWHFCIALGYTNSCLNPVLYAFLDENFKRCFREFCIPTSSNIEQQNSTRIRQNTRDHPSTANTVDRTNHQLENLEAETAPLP
T2 sequence (P41145 whole entry, looked up): as the sequence (P41145 whole entry, looked up) above

Mus musculus [7] = experiment: Antinociceptive effect in intracerebroventricularly dosed ICR-CD1 mouse assessed as drug tolerance development measured after 25 hrs by tail flick test; assay type: functional, organism-based; how it was run: as §1
[8] = target: Mu-type opioid receptor (Homo sapiens) (UniProt P35372); experiment: Agonist activity at human mu opioid receptor expressed in HEK293 cells assessed as induction of intracellular calcium release by FLIPR assay; assay type: functional, cell-based; how it was run: as §4
Chain of Mu-type opioid receptor (Homo sapiens) (P35372 whole entry): as the sequence (P35372 whole entry, looked up) above

Mus musculus [9] = experiment: Antinociceptive effect in intracerebroventricularly dosed ICR-CD1 mouse assessed as peak time for antinociceptive effect by tail flick test; assay type: functional; how it was run: as §2
[10] = target: Kappa-type opioid receptor (Homo sapiens) (UniProt P41145); experiment: Agonist activity at human kappa opioid receptor expressed in HEK293 cells assessed as induction of intracellular calcium release by FLIPR assay; assay type: functional, cell-based; how it was run: as §4
Chain of Kappa-type opioid receptor (Homo sapiens) (P41145 whole entry): as the sequence (P41145 whole entry, looked up) above

[11] = target: Delta-type opioid receptor (Homo sapiens) (UniProt P41143); experiment: Agonist activity at human delta opioid receptor expressed in HEK293 cells assessed as induction of intracellular calcium release by FLIPR assay; assay type: functional, cell-based; how it was run: as §4
Chain of Delta-type opioid receptor (Homo sapiens) (P41143 whole entry): as the sequence (P41143 whole entry, looked up) above

Mus musculus [12] = experiment: Potency ratio, ratio,of ED50 for antinociceptive effect in intracerebroventricularly dosed ICR-CD1 mouse to ED50 for intrathecally dosed ICR-CD1 mouse by tail flick test; assay type: functional
[13] = target: Opioid receptors; mu & delta (Homo sapiens) (UniProt P41143+P35372); experiment: Agonist activity at human mu-delta opioid receptor expressed in HEK293 cells assessed as induction of intracellular calcium release by FLIPR assay; assay type: functional, cell-based; how it was run: as §4
Chain of Opioid receptors; mu & delta (Homo sapiens) (P35372 whole entry, looked up): as the sequence (P35372 whole entry, looked up) above
Chain of Opioid receptors; mu & delta (Homo sapiens) (P41143 whole entry, looked up): as the sequence (P41143 whole entry, looked up) above

Mus musculus [14] = experiment: Induction of aversion in ICR-CD1 mouse at 0.1 to 1 mg/kg, sc by conditioned place preference assay; assay type: organism-based; parameters: dose 0.1-1 mg/kg, route subcutaneous; conditions: in vivo
How it was run: (§5)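 Two-chamber place conditioning with rod versus mesh floors. Bias was taken in a 20 min free-exploration pretest, and groups were counterbalanced. Drug or vehicle (saline with 1% DMSO) was paired with one chamber and saline with the other, injected sc 20 min before 30 min confinement. Four drug and four saline sessions alternated daily. Tests of 20 min came after the 4th and 8th sessions. Score = change in CS+ time from pretest; Bonferroni t test against vehicle.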

Mus musculus [15] = experiment: Antinociceptive effect in sc dosed ICR-CD1 mouse by tail flick test; assay type: functional; how it was run: as §3
Mus musculus [16] = experiment: Antinociceptive effect in orally dosed ICR-CD1 mouse by tail flick test; assay type: functional; conditions: po; how it was run: as §3
Mus musculus [17] = experiment: Physical dependence in ICR-CD1 mouse assessed as induction of jumps over 10 mins period at 2.5 to 10 mg/kg, sc dosed three times daily for 4 days and 10 mg/kg, sc on day 5 followed 3 hrs later by single 50 mg/kg, sc naloxone; assay type: organism-based; conditions: in vivo
How it was run: (§6)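 Mice received sc drug three times daily for 4 days (2.5−10 mg/kg), then 10 mg/kg on day 5, with sc naloxone 3 h later. Jumps were counted over 10 min. A morphine group served as control.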

Mus musculus [18] = experiment: Induction of aversion in ICR-CD1 mouse at 0.3 to 10 mg/kg, sc by conditioned place preference assay; assay type: organism-based; parameters: dose 0.3-10 mg/kg, route subcutaneous; conditions: in vivo; how it was run: as §5
Mus musculus [19] = experiment: Rewarding effect in ICR-CD1 mouse at 0.3 to 10 mg/kg, sc in presence of naloxone by conditioned place preference assay; assay type: functional, organism-based
Mus musculus [20] = experiment: Antinociceptive effect in sc dosed ICR-CD1 mouse by tail flick test relative to morphine; assay type: functional
Mus musculus [21] = experiment: Antinociceptive effect in intrathecally dosed ICR-CD1 mouse co-treated with delta opioid receptor antagonist NTB by tail flick test; assay type: functional, organism-based
Mus musculus [22] = experiment: Ratio of antinociceptive effect in intrathecally dosed ICR-CD1 mouse in presence of 500 nmol naloxone to antinociceptive effect in intrathecally dosed ICR-CD1 mouse in absence of 500 nmol naloxone; assay type: functional
[23] = target: T2, Opioid receptors; mu & kappa (Homo sapiens); experiment: Agonist activity at human mu-kappa opioid receptor expressed in HEK293 cells assessed as induction of beta-arrestin 2 recruitment incubated for 60 mins by fluorescent microscopy; assay type: cell-based
How it was run: (§7)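 HEK293 cells were transiently transfected with single or paired opioid receptors, replated on chamber slides after 24 h and left overnight. Ligands in serum-free medium were applied for 60 min at 37 °C. Cells were fixed in 4% paraformaldehyde, then stained with goat anti-β-arrestin2 (1 μg/mL, 4 °C overnight), fluorescent anti-goat secondary (30 min, RT) and DAPI. A brighter membrane on fluorescence microscopy scored as recruitment.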

[24] = target: Mu-type opioid receptor (Homo sapiens) (UniProt P35372); experiment: Agonist activity at human mu opioid receptor expressed in HEK293 cells assessed as induction of beta-arrestin 2 recruitment incubated for 60 mins by fluorescent microscopy; assay type: cell-based; how it was run: as §7
[25] = target: Kappa-type opioid receptor (Homo sapiens) (UniProt P41145); experiment: Agonist activity at human kappa opioid receptor expressed in HEK293 cells assessed as induction of beta-arrestin 2 recruitment incubated for 60 mins by fluorescent microscopy; assay type: cell-based; how it was run: as §7
Mus musculus [26] = experiment: Antinociceptive effect in ICR-CD1 mouse dosed intrathecally twice on day 1 and day 2 followed by injection with same dose on day 3 by tail flick test; assay type: functional
Mus musculus [27] = experiment: Physical dependence in ICR-CD1 mouse assessed as induction of jumps over 10 mins period at 2.5 to 10 mg/kg, sc dosed three times daily for 4 days and 10 mg/kg, sc on day 5 followed 3 hrs later by single 10 mg/kg, sc naloxone; assay type: organism-based; conditions: in vivo; how it was run: as §6
Mus musculus [28] = experiment: Antinociceptive effect in intrathecally dosed ICR-CD1 mouse co-treated with mu opioid receptor antagonist beta-FNA by tail flick test; assay type: functional, organism-based
[29] = target: Delta-type opioid receptor (Homo sapiens) (UniProt P41143); experiment: Agonist activity at human delta opioid receptor expressed in HEK293 cells assessed as induction of beta-arrestin 2 recruitment incubated for 60 mins by fluorescent microscopy; assay type: cell-based; how it was run: as §7
Mus musculus [30] = experiment: Antinociceptive effect in intrathecally dosed ICR-CD1 mouse co-treated with kappa opioid receptor antagonist norB-NI by tail flick test; assay type: functional, organism-based
Mus musculus [31] = experiment: Rewarding effect in ICR-CD1 mouse at 0.3 to 10 mg/kg, sc by conditioned place preference assay; assay type: functional, organism-based; how it was run: as §5
[32] = target: T1, Opioid receptors; delta & kappa (Homo sapiens); experiment: Agonist activity at human kappa-delta opioid receptor expressed in HEK293 cells assessed as induction of beta-arrestin 2 recruitment incubated for 60 mins by fluorescent microscopy; assay type: cell-based; how it was run: as §7

Compound | Activity (Mus musculus [1]) | Time (Mus musculus [2]) [min] | ED50 (Mus musculus [3]) [pmol] | Activity [4] | MPE (Mus musculus [5]) [%] | Activity [6] | Activity (Mus musculus [7]) | Activity [8] | Time (Mus musculus [9]) [min] | Activity [10] | Activity [11] | Ratio ED50 (Mus musculus [12]) | ED50 (Mus musculus [5]) [pmol] | Activity [13] | MPE (Mus musculus [3]) [%] | further results
O=C(N[C@@H]1CC[C@@]2(O)[C@H]3Cc4ccc(O)c5c4[C@@]2(CCN3CC2CC2)[C@H]1O5)c1c[nH]c2ccccc12 | Active | 20 | 29.39 | Active | <60 | Active |  |  |  |  |  |  |  |  |  | 
Cn1c(C(=O)N[C@@H]2CC[C@@]3(O)[C@H]4Cc5ccc(O)c6c5[C@@]3(CCN4CC3CC3)[C@H]2O6)cc2ccccc21 | Active | 10 | 23.06 | Active |  | Active | Active | Active | 10 | Active | Active | 24 | 550.4 | Active |  | 
O=C(N[C@@H]1CC[C@@]2(O)[C@H]3Cc4ccc(O)c5c4[C@@]2(CCN3CC2CC2)[C@H]1O5)c1cc2ccccc2o1 | Active | 10 | 191.9 | Active |  | Active | Active | Active | 10 | Active | Active | 3 | 580.8 | Active |  | 
O=C(N[C@@H]1CC[C@@]2(O)[C@H]3Cc4ccc(O)c5c4[C@@]2(CCN3CC2CC2)[C@H]1O5)c1cc2cc(Cl)ccc2[nH]1 |  | 20 |  | Active | <60 | Active |  |  |  |  |  |  |  |  | <60 | 
COC(=O)[C@@H]1C[C@H](OC(C)=O)C(=O)[C@H]2[C@@]1(C)CC[C@H]1C(=O)O[C@H](c3ccoc3)C[C@]21C [SALVINORIN A] |  |  |  |  |  |  |  |  |  |  |  |  |  |  |  | Activity (Mus musculus [14]): Toxic
CN1CC[C@]23c4c5ccc(O)c4O[C@H]2[C@@H](O)C=C[C@H]3[C@H]1C5 [MORPHINE] |  |  |  |  |  |  |  |  |  |  |  |  |  |  |  | ED50 (Mus musculus [15]): 7.8 mg/kg; ED50 (Mus musculus [16]): 2.51 mg/kg
O=C(N[C@@H]1CC[C@@]2(O)[C@H]3Cc4ccc(O)c5c4[C@@]2(CCN3CC2CC2)[C@H]1O5)c1cc2ccccc2s1 |  | 20 |  | Active | <60 | Active |  | Active |  | Active | Active |  |  | Active | <60 | 
O=C(N[C@@H]1CC[C@@]2(O)[C@H]3Cc4ccc(O)c5c4[C@@]2(CCN3CC2CC2)[C@H]1O5)c1cc2cc(F)ccc2[nH]1 | inactive | 10 | 295 | inactive | <60 |  |  |  |  |  |  |  |  | Active |  | 
O=C(N[C@@H]1CC[C@@]2(O)[C@H]3Cc4ccc(O)c5c4[C@@]2(CCN3CC2CC2)[C@H]1O5)c1cc2ccccc2[nH]1 | Active | 10 | 21.27 | Active |  | Active | Active | Active | 10 | Active | Active | 59 | 1252.2 | Active |  | Activity (Mus musculus [17]): Non-toxic; Activity (Mus musculus [18]): Non-toxic; ED50 (Mus musculus [15]): 0.97 mg/kg; Activity (Mus musculus [19]): inactive; Ratio ED50 (Mus musculus [20]): 9; Activity (Mus musculus [21]): Active; Ratio (Mus musculus [22]): 15; Activity [23]: inactive; Activity [24]: Active; Activity [25]: Active; ED50 (Mus musculus [26]): 29.47 pmol; Activity (Mus musculus [27]): Non-toxic; ED50 (Mus musculus [16]): 9.08 mg/kg; Activity (Mus musculus [28]): Active; Activity [29]: Active; Activity (Mus musculus [30]): Active; Activity (Mus musculus [31]): Dose-dependent effect; Activity [32]: inactive
O=C(N[C@@H]1CC[C@@]2(O)[C@H]3Cc4ccc(O)c5c4[C@@]2(CCN3CC2CC2)[C@H]1O5)c1ccc2[nH]ccc2c1 |  | 20 |  | Active | <60 | Active |  |  |  |  |  |  |  |  | <60 | 
